NR2E3 ag-1 – activates human photoreceptor nuclear receptor NR2E3; actives 0.12% (n = 320,000); Q9Y5X4; AID 2300; GST-NR2E3/biotin-RetCOR TR-FRET, 1536-well; inhibition of corepressor binding, % at 4.78 µM;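 active = percent inhibition above the cutoff of mean plus 3 SD of all tested compounds, set per screening campaign, cut at about 20% in these data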;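 also: 0% = DMSO wells and 100% = biotin wells as full block of FRET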
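System: GST-NR2E3 and biotin-RetCOR proteins; probe or stimulus: 7 nM biotin-RetCOR; doses: compound at 4.8 µM, single dose; schedule: Compound–protein incubation for 5 h at 4 °C; detection: time-resolved FRET; read-out: percent inhibition; controls: biotin wells as high control, 0.6% DMSO wells as low control; format: 1536-well plates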
PG9 Ab binder – PG9 antibody binding by small molecule. TR-FRET gp120-PG9 antibody binding. inhibition, % at 6.7 µM. actives 0.43% (n = 360,000). AID 624416; in the data active = inhibition above about 8.5%
MC4R antagonist – antagonists of human melanocortin 4 receptor (MC4R); inhibition, % at 6.5 µM; actives 0.48% (n = 360,000); P32245; MC4R-expressing cells, MTII-stimulated cAMP, LANCE TR-FRET;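 active = inhibition above its plate's cutoff, the mean of tested wells on that plate plus 3 SD, cut at about 29% in these data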;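 also: 0% = Melanotan II alone and 100% = Melanotan II plus saturating MCL0020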
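Assay system: U2OS cells stably expressing human melanocortin 4 receptor (MC4R) / Dosing: 6.5 µM / Timing: compound 30 min, challenge 1 h, detection 1 h / Measured by: Eu-cAMP/anti-cAMP TR-FRET, emission 671 nm / Replicates: singlicate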
MC4R ag barr – activates human MC4R beta-arrestin recruitment; U2OS MC4R beta-arrestin complementation, luminescence; percent of melanotan II response, DMSO zero; activation, % at 8.9 µM; actives 0.98% (n = 360,000);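 active = activation above a per-plate cutoff, the mean activation of sample wells on that plate plus 3 SD, cut at about 8% in these data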
NR1D1 modulator – Rev-erb alpha (human) modulation | AID 1259318 | activity, % at 10 µM | Rev-erbα–FITC-DNA binding, fluorescence polarization, 90 min | actives 0.79% (n = 370,000);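 active = activity above about 14%, limit read from the data; passing the limit was not always enough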;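 also: 0% = DMSO wells with 35 nM protein and 100% = DMSO wells with 750 nM protein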
Target sequence (P20393 whole entry, looked up): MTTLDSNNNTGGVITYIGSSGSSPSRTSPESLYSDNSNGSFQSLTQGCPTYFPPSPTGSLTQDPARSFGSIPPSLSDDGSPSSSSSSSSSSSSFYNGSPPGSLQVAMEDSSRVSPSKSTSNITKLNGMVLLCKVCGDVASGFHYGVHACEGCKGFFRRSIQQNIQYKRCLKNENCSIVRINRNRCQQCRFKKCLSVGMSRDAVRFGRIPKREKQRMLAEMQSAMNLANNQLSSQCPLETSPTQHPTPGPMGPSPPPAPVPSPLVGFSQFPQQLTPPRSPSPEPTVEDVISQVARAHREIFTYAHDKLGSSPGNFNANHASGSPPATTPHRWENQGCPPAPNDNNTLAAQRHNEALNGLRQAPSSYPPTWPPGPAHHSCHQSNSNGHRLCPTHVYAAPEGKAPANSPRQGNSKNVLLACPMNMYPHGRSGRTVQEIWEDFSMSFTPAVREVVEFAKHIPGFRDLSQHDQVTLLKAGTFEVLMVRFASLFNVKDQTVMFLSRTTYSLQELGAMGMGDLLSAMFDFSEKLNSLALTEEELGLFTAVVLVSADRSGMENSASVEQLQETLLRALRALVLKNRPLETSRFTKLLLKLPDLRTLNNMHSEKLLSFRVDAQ
NR2E3 ag-2 – activates human NR2E3 receptor. AID 602229. actives 0.35% (n = 360,000). Q9Y5X4. inhibition of corepressor binding, % at 3.98 µM. CHO-S Gal4-NCOR/VP16-NR2E3 two-hybrid, luciferase;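 active = inhibition above the mean of all tested compounds plus 3 SD, cut at about 70% in these data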;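 also: 0% = DMSO with NR2E3 transfected cells and 100% = cells lacking NR2E3 construct; higher means lower luciferase signal from less NR2E3 corepressor binding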
NR1D1 mod conf – Rev-erb alpha (human) modulation, hit confirmation; shares compounds with NR1D1 modulator; Rev-erb alpha FITC-DNA binding, fluorescence polarization, 90 min; activation, % at 25 µM; actives 61% (n = 3,000); AID 1259319;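 active = activation at or above a set limit, or at least 3 SD above the negative control mean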;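 also: 0% = 35 nM protein with DMSO and 100% = 750 nM protein high control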
RORg counter – affects RORgamma DNA binding in a Rev-erb alpha counter-screen | shares compounds with NR1D1 modulator | purified RORgamma protein-FITC-DNA binding, fluorescence polarization | IC50, µM | actives 8% (n = 910) | AID 1259320;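 active = Compounds whose fitted half-maximal concentration for disrupting protein-DNA binding is below 10 micromolar; the record names Rev-erb in its text, so the target is in doubt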
* hit, by the source's call; i = inactive; x = no result given. Compounds with a hit are over-represented: about 2.7% of the library has one in this group of screens.

SMILES	NR2E3 ag-1	PG9 Ab binder	MC4R antagonist	MC4R ag barr	NR1D1 modulator	NR2E3 ag-2	NR1D1 mod conf	others
COC(=O)c1cc(NC(=O)CN2C(=O)CSC2=O)ccc1Cl	-5	0	-1	0	-6	-3	x
O=Cc1ccc(N2CCCCCC2)cc1	0	-1	-6	-1	x	-31	x
COc1ccc2cc(C3CC(c4cccs4)=NN3C(C)=O)c(Cl)nc2c1 (centres undefined)	1	1	6	-2	41*	-10	32*	RORg counter=>40
Cc1ccccc1Nc1c(-c2cccnc2)nc2ccccn12	4	0	-4	1	0	27	x
COc1ccc(S(=O)(=O)N2CCCCC2)cc1NC(=O)c1cncc(Br)c1	2	-5	4	-1	41*	-19	19*
COc1cccc(C(=O)N/N=c2/oc3ccccc3cc2C(N)=O)c1	-3	-4	-8	-2	14*	13	0
Clc1cccc(Cc2c(-c3cccc(Cl)c3)nc3ccc(Br)cn23)c1	x	6	x	x	26*	15	19*
COc1ccc(-n2nc3ccc(NS(C)(=O)=O)cc3n2)cc1Cl	-1	5	7	3	23*	-76	18*
COc1ccc(CNC(=O)c2ccc(-n3ccnc3)c3ccoc23)cc1OC	x	-2	7	-2	1	-12	x
Cc1ccccc1CN(C)CCS(=O)(=O)c1cc(Cl)ccc1Cl	6	-2	-13	-3	16*	-14	8
COc1ccc(/C=C/C(=O)Oc2ccc(/C=N/NC(=O)COc3c(C)cccc3C)cc2)cc1	1	0	14	1	4	-35	x
CCc1cccc(CC)c1NC(=O)c1ccc(-n2cncn2)nc1	-4	-1	-1	-1	-3	18	x
COc1ccc(CN2C(=O)C(CC(=O)NC3CCCC3)CC(C(=O)N(C)C)=C2C)cc1 (centres undefined)	x	0	5	0	-2	-12	x
COc1ccc(-c2cc(C(F)F)n3ncc(C(=O)NCC4CCCO4)c3n2)cc1 (centres undefined)	3	3	2	0	36*	33	15
Cc1ccc(C)c(OCCCC(=O)NC2CCCCC2)c1	-2	0	2	0	3	-31	x
CCOC(=O)C(C)Sc1cc(CS(=O)(=O)c2ccccc2)nc(-c2ccccc2)n1 (centres undefined)	-1	0	11	-1	29*	8	36*	RORg counter=>40
COc1ccc(/C=C(/C#N)C(=O)Nc2ccc(O)cc2)cc1C(=O)O	1	-1	-6	-5	9	5	x
CCCOC(=O)c1ccc(NC(=O)c2ccccc2OC)cc1	0	0	11	-2	0	-50	x
CCOC(=O)C1Nc2ccc(C(F)(F)F)cc2C2c3ccccc3CC12 (centres undefined)	1	-1	6	-1	36*	9	14
N#Cc1ccc(C23CC4(C2)[C@H](CN(Cc2cccnc2)[C@@H]4c2ccccc2)C3c2ccccc2)cc1 (some centres undefined)	-1	0	4	-1	23*	-4	29*
COc1cc(/C=C2/SC(=S)N(CC(=O)O)C2=O)ccc1OC(=O)c1ccco1	7	-3	5	-2	25*	-27	2
CC1=NN(c2ccccc2)C(=O)/C1=C/C=C/C=C/N(C)C	-9	-30	-38	-6	51*	-10	53*
COc1ccccc1N/C(N)=N/c1nc(CSc2ccc(C)cc2)cc(=O)[nH]1	0	1	10	0	31*	19	34*	RORg counter=>40
O=[N+]([O-])c1ccc2c(c1)Cc1cc(F)ccc1-2	x	4	-5	-2	70*	-17	61*	RORg counter=>40
CCOC(=O)Nc1ccc2c(COC(=O)CN(C)S(=O)(=O)c3ccc(C)cc3)cc(=O)oc2c1	1	4	2	-1	46*	-16	14
SMILES	NR2E3 ag-1	PG9 Ab binder	MC4R antagonist	MC4R ag barr	NR1D1 modulator	NR2E3 ag-2	NR1D1 mod conf	others
CC(OC(=O)c1cc2c(ccc3ccccc32)oc1=O)c1nc2ccccc2s1 (centres undefined)	5	-2	2	-4	54*	-19	33*	RORg counter=>40
CC(=O)c1cnc2c(-c3cccc(Br)c3)cnn2c1C	1	6	15	-2	30*	-61	34*	RORg counter=>40
COc1cc(OC)nc(Nc2nc(C(N)c3ccccc3Cl)cs2)n1 (centres undefined)	x	3	-4	1	-3	-30	x
CCc1ccccc1NC(=O)CSc1nc2c(c(-c3ccco3)c1C#N)CCCC2	-1	7	12	1	29*	10	20*
CCCn1c(=O)[nH]c(=O)c2c(C(=O)OCC)cc(-c3cccs3)nc21	3	0	22	2	30*	-3	27*
NS(=O)(=O)c1ccc(CNC(=O)c2cc(-c3cccnc3)nc3ccc(Br)cc23)cc1	-1	8	6	3	43*	8	31*	RORg counter=1.3*
CCn1c(SCC(=O)c2c[nH]c3ccccc23)nnc1-c1cccs1	4	4	4	0	102*	-12	112*	RORg counter=>40
Cn1c(N)c(C(=O)COC(=O)/C=C/c2ccc(Cl)cc2)c(=O)n(C)c1=O	-3	1	6	0	0	-3	x
CN1CCc2c(sc(N)c2C(N)=O)C1	0	0	11	0	-7	-11	x
Cc1cccc(C(C)C)c1NC(=O)CSc1cccc[n+]1[O-]	x	1	-5	-1	-1	-20	x
CSc1nnc(C)c(=O)n1COC(=O)c1ccc(S(=O)(=O)N2CCOCC2)cc1	-2	-1	14	0	1	12	x
Cc1ccc(-c2nnc(OCc3nc4ccccc4n3C)c3ccccc23)cc1	-2	-1	4	1	-5	-5	x
CC(C)OC(=O)CC(=O)CSc1nc(-c2ccc(F)cc2)cc(-c2ccccc2)c1C#N	1	1	22	0	36*	-32	26*
CCOC(=O)c1cnc2c(cnn2C)c1NCc1ccc(OC)cc1	-82	1	18	-1	28*	-9	22*
CSc1ccc(C(=O)C2CCCN(C(=O)c3ccc4c(c3)OCO4)C2)cc1 (centres undefined)	3	2	0	-2	0	24	x
Cc1cc2c(c(=O)o1)C(c1cccs1)C(C#N)=C(N)O2 (centres undefined)	4	-3	19	0	-1	3	x

Screening data deposited in PubChem by several laboratories.
